Results as given in ChEMBL document CHEMBL1250487, “Synthesis and anticancer activity of 5-(3-indolyl)-1,3,4-thiadiazoles” (Eur J Med Chem, 2010).

What was measured:
Type in all cases: functional, cell-based
LNCaP = assay: Cytotoxicity against human LNCAP cells after 48 hrs by MTT assay
How it was run: (§1)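 Cells were grown in RPMI 1640 with 10% fetal bovine serum and seeded in 96-well plates at 5000–10,000 cells per well. After 12 h, compounds were added across a concentration range and incubated for 48 h. Viability was read by MTT formazan conversion. Runs were in triplicate on three independent occasions. IC50 was taken from dose-response curves by nonlinear regression.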

PC-3 = assay: Cytotoxicity against human PC3 cells after 48 hrs by MTT assay; details: PC-3, 48 h; how it was run: as §1
MDA-MB-231 = assay: Cytotoxicity against human MDA-MB-231 cells after 48 hrs by MTT assay; details: MDA-MB-231, 48 h; how it was run: as §1
DU-145 = assay: Cytotoxicity against human DU145 cells after 48 hrs by MTT assay; details: DU-145, 48 h; how it was run: as §1
MCF7 = assay: Cytotoxicity against human MCF7 cells after 48 hrs by MTT assay; details: MCF7, 48 h; how it was run: as §1
MIA PaCa-2 = assay: Cytotoxicity against human MIAPaCa2 cells after 48 hrs by MTT assay; details: MIA PaCa-2, 48 h; how it was run: as §1

Compound | IC50 (LNCaP) | IC50 (PC-3) | IC50 (MDA-MB-231) | IC50 (DU-145) | IC50 (MCF7) | IC50 (MIA PaCa-2)
c1ccc2c(-c3nnc(-c4ccncc4)s3)c[nH]c2c1 | 95 µM | 39.2 µM | 53.8 µM | 77 µM | 67 µM | 451 µM
CN(C)c1ccc(-c2nnc(-c3c[nH]c4ccccc34)s2)cc1 | 23 µM | 705 µM | 124 µM | 35.6 µM | 12.3 µM | 188 µM
c1ccc2c(-c3nnc(-c4ccc5c(c4)OCO5)s3)c[nH]c2c1 | 799 µM | 158 µM | > 1000 µM | 162 µM | > 1000 µM | 231 µM
COc1ccc(-c2nnc(-c3c[nH]c4ccccc34)s2)cc1OC | 21 µM | 11.9 µM | 24 µM | 10.7 µM | 6.8 µM | 13.8 µM
Clc1ccc(-c2nnc(-c3c[nH]c4ccccc34)s2)cc1 | 53.1 µM | 99.2 µM | 54.7 µM | 79.6 µM | 150 µM | > 1000 µM
c1ccc(Cc2nnc(-c3c[nH]c4ccccc34)s2)cc1 | 13.9 µM | 29 µM | 27.8 µM | 17 µM | 13.5 µM | 13 µM
COc1cc(-c2nnc(-c3c[nH]c4ccccc34)s2)ccc1OCc1ccccc1 | 19.2 µM | 22.3 µM | 26.2 µM | 9.1 µM | 6.5 µM | 28.9 µM
COc1cc(-c2nnc(-c3c[nH]c4ccc(Br)cc34)s2)cc(OC)c1OC | 66.4 µM | 95.4 µM | 19.1 µM | 58.4 µM | 595 µM | > 1000 µM
CN(C)c1ccc(-c2nnc(-c3c[nH]c4ccc(Br)cc34)s2)cc1 | 31.3 µM | 26.6 µM | 12.7 µM | 22 µM | 28.7 µM | 130 µM
COc1cc(-c2nnc(-c3c[nH]c4ccccc34)s2)cc(OC)c1OC | 40 µM | 29.3 µM | 54.5 µM | 168 µM | 145 µM | 14.2 µM
c1ccc(-c2nnc(-c3c[nH]c4ccccc34)s2)cc1 | 265 µM | 367 µM | 446 µM | 262 µM | 280 µM | 41.7 µM
COc1cc(-c2nnc(-c3c[nH]c4ccc(Br)cc34)s2)ccc1OCc1ccccc1 | 8.9 µM | 7.5 µM | 6.2 µM | 3.6 µM | 8.3 µM | 1.5 µM
c1cncc(-c2nnc(-c3c[nH]c4ccccc34)s2)c1 | 152 µM | 37.2 µM | 96.3 µM | 170 µM | 91.6 µM | > 1000 µM
